The values below come from ChEMBL document CHEMBL4842356, “Discovery, optimization, and target identification of novel coumarin derivatives as HIV-1 reverse transcriptase-associated ribonuclease H inhibitors” (Eur J Med Chem, 2021).

Test [1] deals with Human immunodeficiency virus 1. The experiment in a line: Antiviral activity against wild type HIV1 3B infected in human MT4 cells assessed as protection against virus-induced cytopathic effect incubated for 5 days by MTT assay. Type of test: functional, organism-based. The settings on record: Human immunodeficiency virus 1, 3B, MT4, 120 h. The procedure, abridged: (§1)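 MT-4 cells (exponentially growing, resuspended at 6 × 10⁵ cells/mL) were seeded onto serial five-fold compound dilutions and infected with 100–300 CCID₅₀ virus stock, or given medium only (mock). Viability was read by MTT at 540 and 690 nm five days after infection, using the median OD of three wells. EC₅₀ is 50% protection from viral cytopathicity. CC₅₀ is 50% loss of viability in mock-infected cells.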

Test [2] deals with Human immunodeficiency virus 2. Nature of the test: Antiviral activity against HIV2 ROD infected in human MT4 cells assessed as protection against virus-induced cytopathic effect incubated for 5 days by MTT assay. The note with it: Human immunodeficiency virus 2, ISOLATE ROD, MT4, 120 h. In general terms: Damage to the host cells serves as the signal in cytopathic effect assays.

For a further test, the system named is MT4. Nature of the test: Cytotoxicity against mock-infected human MT4 cells assessed as reduction in cell viability measured after 5 days by MTT assay. Type of test: functional. The settings on record: MT4, 120 h, time 5 day. The procedure, abridged:
as §1

The target of test [3] is Human immunodeficiency virus type 1 reverse transcriptase (Human immunodeficiency virus 1) (UniProt Q72547). Nature of the test: Inhibition of wild type HIV1 Reverse transcriptase RNase H expressed in Escherichia coli at 100 uM using 5'-UUUUUUUUUAGGAUACAUAUGGUUAAAGU-3' oligonucleotide as substrate and DNA21P as primer in presence of [gamma32P]-ATP by PAGE analysis relative to control.

Test [4] addresses Human immunodeficiency virus type 1 reverse transcriptase (Human immunodeficiency virus 1, UniProt Q72547). Nature of the test: Inhibition of wild type HIV1 Reverse transcriptase RNase H expressed in Escherichia coli using 5'-UUUUUUUUUAGGAUACAUAUGGUUAAAGU-3' oligonucleotide as substrate and DNA21P as primer in presence of [gamma32P]-ATP by PAGE analysis. In outline: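 Wild-type HIV-1 BH10 RT was expressed in E. coli and purified. RNase H activity was measured on a 31-nt RNA, 5′-³²P-labelled, annealed to a 21-nt DNA (31T/21P). Cleaved substrate was quantified without inhibitor (5% DMSO) and with compound over 0.2–100 µM. IC₅₀ values were taken from dose-response curves.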

Test [5] concerns the target Human immunodeficiency virus type 1 reverse transcriptase (Human immunodeficiency virus 1) (UniProt Q72547). Nature of the test: Inhibition of wild type HIV1 Reverse transcriptase RNase H expressed in Escherichia coli at 50 uM using 5'-UUUUUUUUUAGGAUACAUAUGGUUAAAGU-3' oligonucleotide as substrate and DNA21P as primer in presence of [gamma32P]-ATP by PAGE analysis relative to control.

Consider `Cc1c(O)c([N+](=O)[O-])cc2cc(C(=O)NC3CCN(Cc4ccc(F)cc4)CC3)c(=O)oc12`, for which the EC50 in test [1] and in test [2] was > 42.6 µM throughout. Besides, the CC50 (usually the concentration at which the toxic effect on the cells reaches its halfway point) in the test with MT4 is 42.6 µM.

`O=C(NCc1ccccc1F)c1cc2cc([N+](=O)[O-])c(O)c(O)c2oc1=O`: the concentration giving a half-maximal response (EC50) in test [1] and in test [2] was > 259 µM each time. In addition, in the test with MT4, the cytotoxic concentration (CC50) was 259 µM.

For `Cc1c(O)c([N+](=O)[O-])cc2cc(C(=O)NC3CCN(Cc4cccc(Cl)c4)CC3)c(=O)oc12`, the EC50 – broadly, the concentration needed to bring the measured effect to its halfway point – in test [1] is > 9.38 µM. Besides, in the test with MT4, the CC50 was 9.37 µM.

For the compound `Cc1c(O)c([N+](=O)[O-])cc2cc(C(=O)NC3CCN(C(=O)c4ccc([N+](=O)[O-])cc4)CC3)c(=O)oc12`, the EC50 in test [1] and in test [2] was > 251 µM in each case. Further, the CC50 in the test with MT4 was > 251 µM.

For `N#Cc1ccc(CN2CCC(NC(=O)c3cc4cc([N+](=O)[O-])c(O)c(O)c4oc3=O)CC2)cc1`, the results for the EC50 in test [1] and in test [2] were 160 µM and > 269 µM, respectively. In addition, the CC50 in the test on MT4 was > 269 µM.

In the case of `O=C(NC1CCN(Cc2cccc(Br)c2)CC1)c1cc2cc([N+](=O)[O-])c(O)c(O)c2oc1=O`, the inhibition (commonly how much of the control response was suppressed) in test [3] stood at 57.4%; in test [5], 32.4%. For the same compound, the concentration giving a half-maximal response (EC50) in test [1] and in test [2] was > 153 µM each time. For the same compound, in test [4], the IC50 (as a rule, the concentration at which inhibition is half-maximal) was > 50 µM. Also, in the test on MT4, the CC50 worked out at 153 µM.

For the compound `COC(=O)c1cc(NC(=O)c2cc3cc([N+](=O)[O-])c(O)c(C)c3oc2=O)ccc1O`, the half-maximal effective concentration (EC50) in test [1] and in test [2] was > 182 µM throughout. In addition, the CC50 in the test with MT4 was determined as 182 µM.

As to `Cc1c(O)c([N+](=O)[O-])cc2cc(C(=O)NCc3ccc(F)cc3)c(=O)oc12`, the EC50 in test [1] and in test [2] was > 44 µM each time. The 50% cytotoxic concentration (CC50) in the test on MT4 is 44 µM.

Consider `O=C(Nc1ccc(F)cc1F)c1cc2cc([N+](=O)[O-])c(O)c(O)c2oc1=O`, for which the inhibition in test [3] worked out at 78%; in test [5], 12%. In addition, the results for the EC50 in test [1] and in test [2] were 237 µM and > 330 µM, respectively. In addition, in test [4], the 50% inhibitory concentration (IC50) is > 50 µM. In the test with MT4, the CC50 was > 330 µM.

Consider `O=C(NC1CCN(Cc2cccc(Cl)c2)CC1)c1cc2cc([N+](=O)[O-])c(O)c(O)c2oc1=O`, for which the values for the inhibition in test [3] and in test [5] were 72.5% and < 10%, respectively. In addition, the half-maximal effective concentration (EC50) in test [1] and in test [2] was > 143 µM in each case. For the same compound, the IC50 in test [4] is > 50 µM. Further, in the test with MT4, the cytotoxic concentration (CC50) is 143 µM.

As to `Cc1c(O)c([N+](=O)[O-])cc2cc(C(=O)Nc3cccc(F)c3)c(=O)oc12`, the inhibition in test [3] was 28.6%. The EC50 in test [1] and in test [2] was > 12.5 µM in each case. Also, in test [4], the concentration for half-maximal inhibition (IC50) was > 100 µM. Also, in the test on MT4, the half-maximal cytotoxic concentration (CC50) was 12.5 µM.

`Cc1c(O)c([N+](=O)[O-])cc2cc(C(=O)NC3CCN(Cc4ccc(Br)cc4)CC3)c(=O)oc12`: the EC50 in test [1] and in test [2] was > 72.3 µM each time. For the same compound, the half-maximal cytotoxic concentration (CC50) in the test on MT4 was 72.3 µM.

Turning to `Cc1c(O)c([N+](=O)[O-])cc2cc(C(=O)NC3CCN(S(=O)(=O)N(C)C)CC3)c(=O)oc12`, the 50% effective concentration (EC50) in test [1] and in test [2] was > 50.8 µM throughout. Besides, in the test with MT4, the CC50 is 50.8 µM.

Take `Cc1c(O)c([N+](=O)[O-])cc2cc(C(=O)NC3CCN(Cc4cccc(F)c4)CC3)c(=O)oc12`: the EC50 in test [1] and in test [2] was > 50.5 µM throughout. Further, the concentration for half-maximal inhibition (IC50) in test [4] amounted to 45.2 µM. The CC50 in the test on MT4 was found to be 50.5 µM.

`Cc1c(O)c([N+](=O)[O-])cc2cc(C(=O)NC3CCN(Cc4ccc(Cl)cc4)CC3)c(=O)oc12`: the inhibition in test [3] was 23.8%. The EC50 in test [1] is 167 µM; in test [2], 148 µM. Besides, in test [4], the IC50 was > 100 µM. Moreover, in the test on MT4, the CC50 is > 264 µM.

For `O=C(NC1CCN(Cc2ccc(Br)cc2)CC1)c1cc2cc([N+](=O)[O-])c(O)c(O)c2oc1=O`, the inhibition in test [3] worked out at 47.4%. The half-maximal effective concentration (EC50) in test [1] and in test [2] was > 112 µM in each case. For the same compound, the IC50 in test [4] was > 100 µM. The CC50 in the test on MT4 was found to be 112 µM.

On to `Cc1c(O)c([N+](=O)[O-])cc2cc(C(=O)Nc3ccc(F)cc3)c(=O)oc12`, for which the half-maximal effective concentration (EC50) in test [1] and in test [2] was > 6.5 µM each time. Besides, in the test with MT4, the CC50 was 6.5 µM.

Turning to `Cc1c(O)c([N+](=O)[O-])cc2cc(C(=O)Nc3ccccc3F)c(=O)oc12`, the EC50 in test [1] and in test [2] was > 10.7 µM in each case. Moreover, the half-maximal cytotoxic concentration (CC50) in the test on MT4 is 10.7 µM.

As to `Cc1c(O)c([N+](=O)[O-])cc2cc(C(=O)NCc3cccc(F)c3)c(=O)oc12`, the concentration for a half-maximal effect (EC50) in test [1] and in test [2] was > 47.5 µM throughout. Moreover, the 50% cytotoxic concentration (CC50) with MT4 turned out to be 47.5 µM.

Take `O=C(NC1CCN(Cc2cccc(F)c2)CC1)c1cc2cc([N+](=O)[O-])c(O)c(O)c2oc1=O`: the inhibition in test [3] turned out to be 57.7%. The values for the EC50 in test [1] and in test [2] were 210 µM and > 220 µM, respectively. The half-maximal inhibitory concentration (IC50) in test [4] was > 50 µM. Also, the 50% cytotoxic concentration (CC50) with MT4 is > 220 µM.

For `O=C(NC1CCN(Cc2ccc(Cl)cc2)CC1)c1cc2cc([N+](=O)[O-])c(O)c(O)c2oc1=O`, the EC50 in test [1] and in test [2] was > 21.7 µM each time. In addition, the IC50 in test [4] turned out to be 8.4 µM. For the same compound, the cytotoxic concentration (CC50) in the test with MT4 is 21.7 µM. Besides, the inhibition in test [5] is 31.8%.

Regarding `O=C(NC1CCN(Cc2ccc([N+](=O)[O-])cc2)CC1)c1cc2cc([N+](=O)[O-])c(O)c(O)c2oc1=O`, the EC50 in test [1] and in test [2] was > 101 µM each time. In addition, in the test with MT4, the CC50 is > 217 µM.

`O=C(NCc1cccc(F)c1)c1cc2cc([N+](=O)[O-])c(O)c(O)c2oc1=O`: the EC50 in test [1] and in test [2] was > 228 µM each time. Further, the CC50 with MT4 is 228 µM.

With `Cc1c(O)c([N+](=O)[O-])cc2cc(C(=O)NCc3ccc(F)cc3Cl)c(=O)oc12`, the EC50 in test [1] and in test [2] was > 32.5 µM throughout. Also, the half-maximal cytotoxic concentration (CC50) in the test with MT4 stood at 32.5 µM.

As to `O=C(NCc1ccc(F)cc1)c1cc2cc([N+](=O)[O-])c(O)c(O)c2oc1=O`, the inhibition in test [3] was determined as 48%. The EC50 in test [1] and in test [2] was > 272 µM throughout. Further, in test [4], the IC50 is > 100 µM. Moreover, in the test with MT4, the CC50 turned out to be 272 µM.

Take `Cc1c(O)c([N+](=O)[O-])cc2cc(C(=O)NC3CCN(C(=O)N(C)C)CC3)c(=O)oc12`: the EC50 in test [1] and in test [2] was > 19.9 µM each time. Moreover, in the test with MT4, the CC50 was 19.9 µM.

On to `Cc1c(O)c([N+](=O)[O-])cc2cc(C(=O)NC3CCN(Cc4ccccc4)CC3)c(=O)oc12`, for which the concentration giving a half-maximal response (EC50) in test [1] and in test [2] was > 7.8 µM in each case. In addition, in the test on MT4, the CC50 came out at 7.8 µM.

With `Cc1c(O)c([N+](=O)[O-])cc2cc(C(=O)NC3CCN(Cc4ccc([N+](=O)[O-])cc4)CC3)c(=O)oc12`, the concentration for a half-maximal effect (EC50) in test [1] was 234 µM; in test [2], > 259 µM. Besides, the CC50 with MT4 is > 264 µM.

With `Cc1c(O)c([N+](=O)[O-])cc2cc(C(=O)NCc3ccccc3F)c(=O)oc12`, the inhibition in test [3] was 38.7%. Moreover, the 50% effective concentration (EC50) in test [1] and in test [2] was > 45 µM in each case. The concentration for half-maximal inhibition (IC50) in test [4] was > 100 µM. In addition, the CC50 with MT4 was determined as 45 µM.

Take `Cc1ccc(CN2CCC(NC(=O)c3cc4cc([N+](=O)[O-])c(O)c(C)c4oc3=O)CC2)cc1`: the concentration giving a half-maximal response (EC50) in test [1] and in test [2] was > 276 µM throughout. The cytotoxic concentration (CC50) in the test on MT4 was > 276 µM.
